# Experimental data reported in ChEMBL document CHEMBL1143835, “Antipropionibacterial activity of BAL19403, a novel macrolide antibiotic” (2007).
# Assays:
# Cutibacterium acnes [1] = test: MBC/MIC ratio of Propionibacterium acnes SW101T; assay type: functional
# Method in brief: (§1)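 MIC by CLSI broth microdilution in Wilkins-Chalgren broth in anaerobic jars (O2 <0.1%, CO2 >15%), read after 48 h at 35–37°C on an illuminated plate reader. For MBC, samples were plated onto Wilkins-Chalgren agar and incubated anaerobically for 72 h at 35–37°C before growth was scored.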
# Cutibacterium acnes [2] = test: Antibacterial activity against drug-resistant Propionibacterium acnes P429:1 (SC) after 48 hrs by broth microdilution method; assay type: functional
# Method in brief: (§2)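 Broth microdilution MIC in Wilkins-Chalgren broth without lysed horse blood, following CLSI anaerobe guidelines. Plates were held in anaerobic jars with atmosphere generators (O2 <0.1% by 2.5 h, CO2 >15% by 24 h) at 35 to 37°C for 48 h. Growth was read with an illuminated plate reader and magnifying mirror.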
# [3] = system: Staphylococcus epidermidis; test: Antibacterial activity against Staphylococcus epidermidis after 48 hrs by broth microdilution method; assay type: functional
# Cutibacterium acnes [4] = test: Antibacterial activity against drug-resistant Propionibacterium acnes SW54EA after 48 hrs by broth microdilution method; assay type: functional; method in brief: as §2
# Cutibacterium acnes [5] = test: Antibacterial activity against drug-resistant Propionibacterium acnes SW10 after 48 hrs by broth microdilution method; assay type: functional; method in brief: as §2
# Cutibacterium acnes [6] = test: Antibacterial activity against drug-resistant Propionibacterium acnes P95 after 72 hrs; assay type: functional
# Method in brief: (§3)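 MBC for P. acnes followed MIC assays by standard methodology. Samples were plated on Wilkins-Chalgren agar, incubated anaerobically in GENbox jars at 35 to 37°C, and examined for growth after 72 h.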
# Cutibacterium acnes [7] = test: Antibacterial activity against drug-resistant Propionibacterium acnes SW11 after 48 hrs by broth microdilution method; assay type: functional; method in brief: as §2
# Cutibacterium acnes [8] = test: Antibacterial activity against drug-resistant Propionibacterium acnes P425:1 after 48 hrs by broth microdilution method; assay type: functional; method in brief: as §2
# Cutibacterium acnes [9] = test: Antibacterial activity against drug-resistant Propionibacterium acnes P95 after 48 hrs by broth microdilution method; assay type: functional; method in brief: as §2
# Cutibacterium acnes [10] = test: Antibacterial activity against drug-resistant Propionibacterium acnes SW3CD after 72 hrs; assay type: functional; method in brief: as §3
# Cutibacterium acnes [11] = test: Antibacterial activity against drug-resistant Propionibacterium acnes SW101T after 72 hrs; assay type: functional; method in brief: as §3
# Cutibacterium acnes [12] = test: Antibacterial activity against drug-resistant Propionibacterium acnes SW3CD after 48 hrs by broth microdilution method; assay type: functional; method in brief: as §2
# [13] = system: Propionibacterium granulosum; test: Antibacterial activity against drug-resistant Propionibacterium granulosum NCTC-11865 after 48 hrs by broth microdilution method; assay type: functional; conditions: Cutibacterium granulosum, NCTC-11865, 48 h; method in brief: as §2
# Staphylococcus aureus [14] = test: Antibacterial activity against methicillin-susceptible Staphylococcus aureus after 48 hrs by broth microdilution method; assay type: functional
# Cutibacterium acnes [15] = test: MBC/MIC ratio of Propionibacterium acnes GE4E; assay type: functional; method in brief: as §1
# Cutibacterium acnes [16] = test: Antibacterial activity against drug-resistant Propionibacterium acnes SW26 after 48 hrs by broth microdilution method; assay type: functional; method in brief: as §2
# [17] = system: Streptococcus equi subsp. zooepidemicus; test: Antibacterial activity against Streptococcus equi subsp. zooepidemicus after 48 hrs by broth microdilution method; assay type: functional
# Cutibacterium acnes [18] = test: Antibacterial activity against drug-resistant Propionibacterium acnes P:413 after 48 hrs by broth microdilution method; assay type: functional; method in brief: as §2
# Cutibacterium acnes [19] = test: Antibacterial activity against drug-resistant Propionibacterium acnes SW101T after 48 hrs by broth microdilution method; assay type: functional; method in brief: as §2
# Corynebacterium jeikeium = test: Antibacterial activity against Corynebacterium jeikeium after 48 hrs by broth microdilution method; assay type: functional
# Method in brief: (§4)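 Broth microdilution per CLSI in cation-adjusted Mueller-Hinton broth supplemented with 0.5% (vol/vol) Tween 80. Plates incubated at 35°C in ambient air for 44 to 48 h, then read visually. MICs in μg/ml; a geometric mean MIC was calculated across the corynebacterial strains.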
# Cutibacterium acnes [20] = test: Antibacterial activity against drug-resistant Propionibacterium acnes GE4E after 72 hrs; assay type: functional; method in brief: as §3
# Staphylococcus aureus [21] = test: Antibacterial activity against methicillin-resistant Staphylococcus aureus after 20 to 24 hrs by broth microdilution method
# Cutibacterium acnes [22] = test: Antibacterial activity against drug-resistant Propionibacterium acnes P322:2 after 48 hrs by broth microdilution method; assay type: functional; method in brief: as §2
# Staphylococcus aureus [23] = test: Antibacterial activity against borderline oxacillin-resistant Staphylococcus aureus after 20 to 24 hrs by broth microdilution method
# Cutibacterium acnes [24] = test: Antibacterial activity against drug-resistant Propionibacterium acnes FG7E after 48 hrs by broth microdilution method; assay type: functional; method in brief: as §2
# Cutibacterium acnes [25] = test: Antibacterial activity against drug-resistant Propionibacterium acnes EG13NS after 48 hrs by broth microdilution method; assay type: functional; method in brief: as §2
# Cutibacterium acnes [26] = test: Antibacterial activity against drug-resistant Propionibacterium acnes GE46EB after 48 hrs by broth microdilution method; assay type: functional; method in brief: as §2
# Streptococcus pyogenes = test: Antibacterial activity against Streptococcus pyogenes after 20 to 24 hrs by broth microdilution method
# [27] = system: Corynebacterium minutissimum; test: Antibacterial activity against Corynebacterium minutissimum after 48 hrs by broth microdilution method; assay type: functional; method in brief: as §4
# [28] = system: Propionibacterium granulosum; test: Antibacterial activity against drug-resistant Propionibacterium granulosum QK6/92 after 48 hrs by broth microdilution method
# Cutibacterium acnes [29] = test: Antibacterial activity against drug-resistant Propionibacterium acnes EG7NS after 48 hrs by broth microdilution method; assay type: functional; method in brief: as §2
# Cutibacterium acnes [30] = test: Antibacterial activity against drug-resistant Propionibacterium acnes OK8/97 after 48 hrs by broth microdilution method; assay type: functional; method in brief: as §2
# [31] = Antibacterial activity against Streptococcus dysgalactiae subsp. dysgalactiae after 48 hrs by broth microdilution method; assay type: functional
# Cutibacterium acnes [32] = test: Antibacterial activity against drug-resistant Propionibacterium acnes SW101CDA after 48 hrs by broth microdilution method; assay type: functional; method in brief: as §2
# Cutibacterium acnes [33] = test: Antibacterial activity against drug-resistant Propionibacterium acnes P401:5 after 48 hrs by broth microdilution method; assay type: functional; method in brief: as §2
# Cutibacterium acnes [34] = test: Antibacterial activity against drug-resistant Propionibacterium acnes P429:1 (BC) after 48 hrs by broth microdilution method; assay type: functional; method in brief: as §2
# [35] = system: Corynebacterium diphtheriae; test: Antibacterial activity against Corynebacterium diphtheriae after 48 hrs by broth microdilution method; assay type: functional; method in brief: as §4
# Cutibacterium acnes [36] = test: Antibacterial activity against drug-resistant Propionibacterium acnes GE4E after 48 hrs by broth microdilution method; assay type: functional; method in brief: as §2
# Cutibacterium acnes [37] = test: Antibacterial activity against drug-resistant Propionibacterium acnes SW16 after 48 hrs by broth microdilution method; assay type: functional; method in brief: as §2
# Cutibacterium acnes [38] = test: Antibacterial activity against drug-resistant Propionibacterium acnes SP64E after 48 hrs by broth microdilution method; assay type: functional; method in brief: as §2
# Cutibacterium acnes [39] = test: Antibacterial activity against drug-resistant Propionibacterium acnes D-04/97 after 48 hrs by broth microdilution method; assay type: functional; method in brief: as §2
# Cutibacterium acnes [40] = test: Antibacterial activity against drug-resistant Propionibacterium acnes SW17 after 48 hrs by broth microdilution method; assay type: functional; method in brief: as §2
# [41] = system: Corynebacterium amycolatum; test: Antibacterial activity against Corynebacterium amycolatum after 48 hrs by broth microdilution method; assay type: functional; method in brief: as §4
# Cutibacterium acnes [42] = test: Antibacterial activity against drug-resistant Propionibacterium acnes EG7NS after 72 hrs; assay type: functional; method in brief: as §3
# Cutibacterium acnes [43] = test: Antibacterial activity against drug-resistant Propionibacterium acnes EG3NS after 48 hrs by broth microdilution method; assay type: functional; method in brief: as §2
# Cutibacterium acnes [44] = test: MBC/MIC ratio of Propionibacterium acnes P95; assay type: functional; method in brief: as §1
# Cutibacterium acnes [45] = test: MBC/MIC ratio of Propionibacterium acnes EG7NS; assay type: functional; method in brief: as §1
# Cutibacterium acnes [46] = test: MBC/MIC ratio of Propionibacterium acnes SW3CD; assay type: functional; method in brief: as §1
smiles,measurement,setting,value
CC[C@H]1OC(=O)[C@H](C)[C@@H](O[C@H]2C[C@@](C)(OC)[C@@H](O)[C@H](C)O2)[C@H](C)[C@@H](O[C@@H]2O[C@H](C)C[C@H](N(C)C)[C@H]2O)[C@](C)(OC)C[C@@H](C)C(=O)[C@H](C)[C@H]2[C@H](SCCn3cnc4cccnc43)C(=O)O[C@@]21C,Ratio,Cutibacterium acnes [1],>8
same,MIC,Cutibacterium acnes [2],≤ 0.06 µg/mL
same,MIC,[3],4.24 µg/mL
same,MIC,Cutibacterium acnes [4],0.5 µg/mL
same,MIC,Cutibacterium acnes [5],≤ 0.06 µg/mL
same,MBC,Cutibacterium acnes [6],≤ 0.06 µg/mL
same,MIC,Cutibacterium acnes [7],≤ 0.06 µg/mL
same,MIC,Cutibacterium acnes [8],4 µg/mL
same,MIC,Cutibacterium acnes [9],≤ 0.06 µg/mL
same,MBC,Cutibacterium acnes [10],≤ 0.06 µg/mL
same,MBC,Cutibacterium acnes [11],> 32 µg/mL
same,MIC,Cutibacterium acnes [12],≤ 0.06 µg/mL
same,MIC,[13],≤ 0.06 µg/mL
same,MIC,Staphylococcus aureus [14],4.32 µg/mL
same,Ratio,Cutibacterium acnes [15],>=2
same,MIC,Cutibacterium acnes [16],≤ 0.06 µg/mL
same,MIC,[17],0.08 µg/mL
same,MIC,Cutibacterium acnes [18],≤ 0.06 µg/mL
same,MIC,Cutibacterium acnes [19],4 µg/mL
same,MIC,Corynebacterium jeikeium,0.88 µg/mL
same,MBC,Cutibacterium acnes [20],≥ 256 µg/mL
same,MIC,Staphylococcus aureus [21],4.32 µg/mL
same,MIC,Cutibacterium acnes [22],0.25 µg/mL
same,MIC,Staphylococcus aureus [23],4.32 µg/mL
same,MIC,Cutibacterium acnes [24],0.5 µg/mL
same,MIC,Cutibacterium acnes [25],≤ 0.06 µg/mL
same,MIC,Cutibacterium acnes [26],256 µg/mL
same,MIC,Streptococcus pyogenes,0.19 µg/mL
same,MIC,[27],0.88 µg/mL
same,MIC,[28],0.125 µg/mL
same,MIC,Cutibacterium acnes [29],≤ 0.06 µg/mL
same,MIC,Cutibacterium acnes [30],≤ 0.06 µg/mL
same,MIC,[31],0.12 µg/mL
same,MIC,Cutibacterium acnes [32],64 µg/mL
same,MIC,Cutibacterium acnes [33],≤ 0.06 µg/mL
same,MIC,Cutibacterium acnes [34],0.5 µg/mL
same,MIC,[35],0.88 µg/mL
same,MIC,Cutibacterium acnes [36],128 µg/mL
same,MIC,Cutibacterium acnes [37],≤ 0.06 µg/mL
same,MIC,Cutibacterium acnes [38],≥ 256 µg/mL
same,MIC,Cutibacterium acnes [39],≤ 0.06 µg/mL
same,MIC,Cutibacterium acnes [40],≤ 0.06 µg/mL
same,MIC,[41],0.88 µg/mL
same,MBC,Cutibacterium acnes [42],≤ 0.06 µg/mL
same,MIC,Cutibacterium acnes [43],≤ 0.06 µg/mL
CCC[C@@H]1C[C@@H](C(=O)N[C@@H]([C@H]2O[C@H](SC)[C@H](O)[C@@H](O)[C@H]2O)[C@H](C)Cl)N(C)C1 [CLINDAMYCIN],Ratio,Cutibacterium acnes [1],>2
same,Ratio,Cutibacterium acnes [44],>64
same,MIC,Cutibacterium acnes [2],4 µg/mL
same,MIC,[3],1.12 µg/mL
same,MIC,Cutibacterium acnes [4],32 µg/mL
same,MIC,Cutibacterium acnes [5],0.125 µg/mL
same,MBC,Cutibacterium acnes [6],32 µg/mL
same,MIC,Cutibacterium acnes [7],0.5 µg/mL
same,Ratio,Cutibacterium acnes [45],>=533
same,MIC,Cutibacterium acnes [8],512 µg/mL
same,MIC,Cutibacterium acnes [9],0.5 µg/mL
same,MBC,Cutibacterium acnes [10],> 32 µg/mL
same,MIC,Cutibacterium acnes [12],8 µg/mL
same,MIC,[13],≤ 0.06 µg/mL
same,MIC,Staphylococcus aureus [14],1.16 µg/mL
same,MIC,Cutibacterium acnes [16],≤ 0.06 µg/mL
same,MIC,[17],0.11 µg/mL
same,MIC,Cutibacterium acnes [18],≤ 0.06 µg/mL
same,MIC,Cutibacterium acnes [19],256 µg/mL
same,MIC,Corynebacterium jeikeium,7.97 µg/mL
same,MIC,Staphylococcus aureus [21],1.16 µg/mL
same,MIC,Cutibacterium acnes [22],4 µg/mL
same,MIC,Staphylococcus aureus [23],1.16 µg/mL
same,MIC,Cutibacterium acnes [24],≥ 32 µg/mL
same,MIC,Cutibacterium acnes [25],≤ 0.06 µg/mL
same,MIC,Cutibacterium acnes [26],512 µg/mL
same,MIC,Streptococcus pyogenes,0.07 µg/mL
same,MIC,[27],7.97 µg/mL
same,MIC,[28],1 µg/mL
same,MIC,Cutibacterium acnes [29],≤ 0.06 µg/mL
same,MIC,Cutibacterium acnes [30],0.125 µg/mL
same,MIC,[31],0.12 µg/mL
same,MIC,Cutibacterium acnes [32],≥ 512 µg/mL
same,Ratio,Cutibacterium acnes [46],>4
same,MIC,Cutibacterium acnes [33],1 µg/mL
same,MIC,Cutibacterium acnes [34],8 µg/mL
same,MIC,[35],7.97 µg/mL
same,MIC,Cutibacterium acnes [36],> 512 µg/mL
same,MIC,Cutibacterium acnes [37],≤ 0.06 µg/mL
same,MIC,Cutibacterium acnes [38],> 512 µg/mL
same,MIC,Cutibacterium acnes [39],0.125 µg/mL
same,MIC,Cutibacterium acnes [40],≤ 0.06 µg/mL
same,MIC,[41],7.97 µg/mL
same,MBC,Cutibacterium acnes [42],> 32 µg/mL
same,MIC,Cutibacterium acnes [43],0.25 µg/mL
